# Reference: ChEMBL document CHEMBL5346889, “Discovery of 4-oxo-N-phenyl-1,4-dihydroquinoline-3-carboxamide derivatives as novel anti-inflammatory agents for the treatment of acute lung injury and sepsis” (Eur J Med Chem, 2023)
# pIC50: −log10 of the molar value. The source made the active and inactive calls. The calls are words filed in the database; no cut-off is given here.
# What was measured:
# [1] = tested on: J774.A1; assay: Antiinflammatory activity in LPS-induced mouse J774.A1 cells assessed as inhibition of LPS-induced TNF-alpha release at 10 uM preincubated for 30 mins followed by LPS stimulation for 24 hrs by ELISA method; format: functional; settings: time 24.5 hrs
# Procedure, shortened: (§1)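 J774A.1 macrophages pretreated 30 min at 10 μM, then challenged with LPS 0.5 μg/mL for 24 h at 37 °C, 5% CO2. Medium IL-6 and TNF-α measured by ELISA, normalized to total lysate protein.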
# [2] = tested on: J774.A1; assay: Antiinflammatory activity in LPS-induced mouse J774.A1 cells assessed as inhibition of LPS-induced IL-6 release at 10 uM preincubated for 30 mins followed by LPS stimulation for 24 hrs by ELISA method; format: functional; settings: time 24.5 hrs; procedure, shortened: as §1
# [3] = tested on: Mus musculus; assay: Protection against LPS-induced C57/BL6 mouse acute lung injury model assessed as improvement in structural distruption of lung tissue at 20 mg/kg via oral gavage preincubated for 30 mins followed by LPS stimulation for 6 hrs; format: functional, organism-based; settings: time 6.5 hrs
# Procedure, shortened: (§2)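 Mice dosed 20 mg/kg by gavage (dexamethasone 20 mg/kg comparator), intratracheal LPS 5 mg/kg 30 min later, killed at 6 h. Right upper lobe fixed in paraformaldehyde, H&E; lung wet/dry ratio; BALF protein, total cells and neutrophils counted; n = 5 mice per group, mean ± SEM.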
# [4] = tested on: Mus musculus; assay: Protection against LPS-induced C57/BL6 mouse acute lung injury model assessed as improvement in alveolar wall thickening at 20 mg/kg via oral gavage preincubated for 30 mins followed by LPS stimulation for 6 hrs; format: functional, organism-based; settings: time 6.5 hrs; procedure, shortened: as §2
# [5] = tested on: Mus musculus; assay: Protection against LPS-induced C57/BL6 mouse acute lung injury model assessed as reduction in lung wet/dry ratio at 20 mg/kg via oral gavage preincubated for 30 mins followed by LPS stimulation for 6 hrs; format: functional, organism-based; settings: time 6.5 hrs; procedure, shortened: as §2
# [6] = tested on: Mus musculus; assay: Protection against LPS-induced C57/BL6 mouse acute lung injury model assessed as reduction in protein concentration in BALF at 20 mg/kg via oral gavage preincubated for 30 mins followed by LPS stimulation for 6 hrs; format: functional, organism-based; settings: time 6.5 hrs; procedure, shortened: as §2
# [7] = tested on: Mus musculus; assay: Protection against LPS-induced C57/BL6 mouse acute lung injury model assessed as reduction in number of total cells in BALF at 20 mg/kg via oral gavage preincubated for 30 mins followed by LPS stimulation for 6 hrs; format: functional, organism-based; settings: time 6.5 hrs; procedure, shortened: as §2
# [8] = tested on: Mus musculus; assay: Protection against LPS-induced C57/BL6 mouse acute lung injury model assessed as reduction in number of neutrophils in BALF at 20 mg/kg via oral gavage preincubated for 30 mins followed by LPS stimulation for 6 hrs; format: functional, organism-based; settings: time 6.5 hrs; procedure, shortened: as §2
# [9] = tested on: Mus musculus; assay: Antiinflammatory activity in LPS-induced C57/BL6 mouse acute lung injury model assessed as decrease in IL-6 expression level at 20 mg/kg via oral gavage preincubated for 30 mins followed by LPS stimulation for 6 hrs by RT-qPCR method; format: functional, organism-based; settings: time 6.5 hrs
# Procedure, shortened: (§3)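 Male C57BL/6 mice, six weeks old, n = 8 per group. Dosed 20 mg/kg orally 30 min before intratracheal LPS 5 mg/kg; dexamethasone 20 mg/kg as comparator. Lung tissue collected 6 h after LPS. RNA extracted with TRIzol; IL-6 and TNF-α transcripts by RT-qPCR, normalized to β-actin; n = 5 mice per group, mean ± SEM.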
# [10] = tested on: Mus musculus; assay: Antiinflammatory activity in LPS-induced C57/BL6 mouse acute lung injury model assessed as decrease in TNF-alpha expression level at 20 mg/kg via oral gavage preincubated for 30 mins followed by LPS stimulation for 6 hrs by RT-qPCR method; format: functional, organism-based; settings: time 6.5 hrs; procedure, shortened: as §3
# [11] = tested on: Mus musculus; assay: Antiinflammatory activity in LPS-induced C57/BL6 mouse acute lung injury model assessed as reduction in macrophage infiltration at 20 mg/kg via oral gavage preincubated for 30 mins followed by LPS stimulation for 6 hrs by immunohistochemical staining based analysis; format: functional, organism-based; settings: time 6.5 hrs
# Procedure, shortened: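 Same ALI model: 20 mg/kg oral, intratracheal LPS 5 mg/kg 30 min later, lungs at 6 h. Paraffin sections given citrate (pH 6.5) antigen retrieval, 3% H2O2 and 5% BSA block, anti-F4/80 12 h at 4 °C, HRP secondary, DAB and hematoxylin; F4/80 positivity quantified; n = 5 per group.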
# [12] = tested on: Mus musculus; assay: Antiinflammatory activity in LPS-induced C57/BL6 mouse acute lung injury model assessed as decrease in IL-6 level in BALF at 20 mg/kg via oral gavage preincubated for 30 mins followed by LPS stimulation for 6 hrs by ELISA; settings: time 6.5 hrs
# [13] = tested on: Mus musculus; assay: Antiinflammatory activity in LPS-induced C57/BL6 mouse acute lung injury model assessed as decrease in IL-6 level in serum at 20 mg/kg via oral gavage preincubated for 30 mins followed by LPS stimulation for 6 hrs by ELISA; settings: time 6.5 hrs
# [14] = tested on: Mus musculus; assay: Antiinflammatory activity in LPS-induced C57/BL6 mouse acute lung injury model assessed as decrease in TNF-alpha level in BALF at 20 mg/kg via oral gavage preincubated for 30 mins followed by LPS stimulation for 6 hrs by ELISA; settings: time 6.5 hrs
# [15] = tested on: Mus musculus; assay: Antiinflammatory activity in LPS-induced C57/BL6 mouse acute lung injury model assessed as decrease in TNF-alpha level in serum at 20 mg/kg via oral gavage preincubated for 30 mins followed by LPS stimulation for 6 hrs by ELISA; settings: time 6.5 hrs
# [16] = tested on: J774.A1; assay: Cytotoxicity against mouse J774.A1 cells assessed as reduction in cell viability at 10 uM incubated for 24 hrs by MTT assay; format: functional, cell-based
# Procedure, shortened: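 J774A.1 macrophages exposed to 10 μM for 24 h; MTT at 5 mg/mL added for 4 h; absorbance read at 490 nm; viability expressed as percent of DMSO control.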
# [17] = tested on: J774.A1; assay: Antiinflammatory activity in LPS-induced mouse J774.A1 cells assessed as inhibition of LPS-induced TNF-alpha release preincubated for 30 mins followed by LPS stimulation for 24 hrs by ELISA method; format: functional, cell-based
# Procedure, shortened: (§4)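 Dose-response in J774A.1 cells: 30 min pretreatment at 10, 5, 2.5 or 1.25 μM, then LPS 0.5 μg/mL for 24 h. IL-6 and TNF-α by ELISA, normalized to lysate protein; IC50 from the dose-response; 3 independent experiments, mean ± SEM.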
# [18] = tested on: J774.A1; assay: Antiinflammatory activity in LPS-induced mouse J774.A1 cells assessed as inhibition of LPS-induced IL-6 release preincubated for 30 mins followed by LPS stimulation for 24 hrs by ELISA method; format: functional, cell-based; procedure, shortened: as §4
Structure (SMILES),inhibition at 10 µM [1] [%],inhibition at 10 µM [2] [%],inhibition [1],further results
COc1cc2ncnc(Oc3ccc(NC(=O)c4cn(-c5ccc(F)c(Cl)c5)c5ccccc5c4=O)cc3)c2cc1OC,48,39.6,–,–
COc1cc2nccc(Oc3cccc(NC(=O)c4cn(-c5ccccc5)c5ccccc5c4=O)c3)c2cc1OC,–,44.8,inactive,–
COc1cc2ncnc(Oc3ccc(NC(=O)c4cn(-c5ccc(Br)cc5)c5ccccc5c4=O)cc3)c2cc1OC,22.4,–,–,inhibition [2]: inactive
COc1cc2ncnc(Oc3ccc(NC(=O)c4cn(-c5ccc(OC(F)(F)F)cc5)c5ccccc5c4=O)cc3)c2cc1OC,54.9,35.9,–,–
COc1cc2ncnc(Oc3cccc(NC(=O)c4cn(-c5ccc(Br)cc5F)c5ccccc5c4=O)c3)c2cc1OC,–,–,inactive,inhibition [2]: inactive
COc1cc2ncnc(Oc3ccc(NC(=O)c4cn(-c5ccc(Cl)cc5)c5ccccc5c4=O)cc3)c2cc1OC,–,30.5,inactive,–
COc1cc2nccc(Oc3ccc(NC(=O)c4cn(-c5ccc(Br)cc5)c5ccccc5c4=O)cc3)c2cc1OC,71.7,41.7,–,–
COc1cc2ncnc(Oc3cccc(NC(=O)c4cn(-c5ccc(F)cc5)c5ccccc5c4=O)c3)c2cc1OC,–,45.4,inactive,–
COc1cc2ncnc(Oc3cccc(NC(=O)c4cn(-c5ccccc5)c5ccccc5c4=O)c3)c2cc1OC,–,42.4,inactive,–
COc1cc2nccc(Oc3ccc(NC(=O)c4cn(-c5ccc(Cl)cc5)c5ccccc5c4=O)cc3)c2cc1OC,63.5,32,–,–
COc1cc2ncnc(Oc3cccc(NC(=O)c4cn(-c5ccc(Br)cc5)c5ccccc5c4=O)c3)c2cc1OC,–,20.4,inactive,–
COc1cc2nccc(Oc3cccc(NC(=O)c4cn(-c5ccc(OC(F)(F)F)cc5)c5ccccc5c4=O)c3)c2cc1OC,33.3,66.4,–,–
COc1cc2ncnc(Oc3ccc(NC(=O)c4cn(-c5ccc(Br)cc5F)c5ccccc5c4=O)cc3)c2cc1OC,–,13.3,inactive,–
C[C@@H]1C[C@H]2[C@@H]3CCC4=CC(=O)C=C[C@]4(C)[C@@]3(F)[C@@H](O)C[C@]2(C)[C@@]1(O)C(=O)CO,–,–,–,Activity [3]: Active; Activity [4]: Active; Activity [5]: Active; Activity [6]: Active; Activity [7]: Active; Activity [8]: Active; Activity [9]: Active; Activity [10]: Active; Activity [11]: Active; Activity [12]: Active; Activity [13]: Active; Activity [14]: Active; Activity [15]: Active
COc1cc2nccc(Oc3cccc(NC(=O)c4cn(-c5ccc(Br)cc5)c5ccccc5c4=O)c3)c2cc1OC,–,37.1,inactive,–
COc1cc2nccc(Oc3cccc(NC(=O)c4cn(-c5ccc(F)cc5)c5ccccc5c4=O)c3)c2cc1OC,–,51.3,inactive,–
COc1cc2ncnc(Oc3ccc(NC(=O)c4cn(-c5ccc(F)cc5)c5ccccc5c4=O)cc3)c2cc1OC,48,57,–,–
COc1cc2nccc(Oc3ccc(NC(=O)c4cn(-c5ccc(F)cc5)c5ccccc5c4=O)cc3)c2cc1OC,83.1,77.4,–,"Activity [16]: inactive; pIC50 [17]: 5.46; inhibition ([17]; dose 1.25-10 µM, time 24.5 hrs): Dose-Dependent Effect; pIC50 [18]: 5.63; inhibition ([18]; dose 1.25-10 µM, time 24.5 hrs): Dose-Dependent Effect"
COc1cc2nccc(Oc3ccc(NC(=O)c4cn(-c5ccc(F)c(Cl)c5)c5ccccc5c4=O)cc3)c2cc1OC,67.7,62.2,–,–
COc1cc2nccc(Oc3ccc(NC(=O)c4cn(-c5ccc(OC(F)(F)F)cc5)c5ccccc5c4=O)cc3)c2cc1OC,67.6,50.5,–,–
COc1cc2nccc(Oc3ccc(NC(=O)c4cn(-c5ccc(Br)cc5F)c5ccccc5c4=O)cc3)c2cc1OC,–,26.7,inactive,–
COc1cc2ncnc(Oc3cccc(NC(=O)c4cn(-c5ccc(Cl)cc5)c5ccccc5c4=O)c3)c2cc1OC,–,32.3,inactive,–
COc1cc2nccc(Oc3cccc(NC(=O)c4cn(-c5ccc(F)c(Cl)c5)c5ccccc5c4=O)c3)c2cc1OC,32.6,49.7,–,–
COc1cc2nccc(Oc3cccc(NC(=O)c4cn(-c5ccc(Br)cc5F)c5ccccc5c4=O)c3)c2cc1OC,–,52.9,inactive,–
COc1cc2ncnc(Oc3cccc(NC(=O)c4cn(-c5ccc(OC(F)(F)F)cc5)c5ccccc5c4=O)c3)c2cc1OC,7.66,10.4,–,–
COc1cc2ncnc(Oc3ccc(NC(=O)c4cn(-c5ccccc5)c5ccccc5c4=O)cc3)c2cc1OC,30.5,38.1,–,–
COc1cc2nccc(Oc3cccc(NC(=O)c4cn(-c5ccc(Cl)cc5)c5ccccc5c4=O)c3)c2cc1OC,–,60.2,inactive,–
COc1cc2ncnc(Oc3cccc(NC(=O)c4cn(-c5ccc(F)c(Cl)c5)c5ccccc5c4=O)c3)c2cc1OC,36,33.9,–,–
